Measured values from ChEMBL document CHEMBL1155843, “Selective alkylation of beta(II)-tubulin and thioredoxin-1 by structurally related subsets of aryl chloroethylureas leading to either anti-microtubules or redox modulating agents” (2008).
The source made the active and inactive calls. No cut-off for these calls is given here.

How the values were obtained:
M21 [1] = experiment: Antiproliferative activity against human M21 cells after 48 hrs by sulforhodamine B method; type: functional; settings: for GI50: M21, 48 h
In short: (§1)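 Seeding per well: 5 × 10³ HT-29 cells, or 3.5 × 10³ M21 or MCF-7 cells. Drugs were dissolved fresh in DMSO and serially diluted in medium (final range 100 to 0.3), with DMSO held at 0.12%. Cells were exposed for 48 h, fixed with cold TCA (10% final, 1 h, 4 °C) and stained with 0.1% SRB for 15 min. Dye was solubilized in 10 mM Tris and read at A585. Day-0 OD was subtracted, inhibition was calculated against DMSO cells, and n ≥ 3.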

M21 [2] = experiment: Induction of beta2-tubulin alkylation in human M21 cells at 2 times GI50 by Western blot analysis; type: cell-based
In short: (§2)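 Floating and adherent cells were pooled and lysed in boiled Laemmli buffer; protein was measured by Lowry. 20 µg per lane ran on 10% SDS-PAGE and was blotted with anti-βII-tubulin (1:500), HRP anti-mouse (1:2500) and ECL. Alkylation was scored as a faster-migrating βII-tubulin band.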

M21 [3] = experiment: Inhibition of nuclear translocation of thioredoxin-1 from cytosol in human M21 cells at 2 times GI50 after 16 hrs by immunocytofluorescence; type: functional, cell-based
In short: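 Cells were fixed in 3.7% formaldehyde (20 min), permeabilized with 0.1% saponin and blocked with 3% BSA. Staining used anti-Trx-1 monoclonal (1:200, 2 h, 37 °C) and Alexa-488 anti-mouse IgG (1:1000, 1 h). Trx-1 cytosol/nucleus localization was read by confocal immunofluorescence.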

HT-29 = experiment: Antiproliferative activity against human HT29 cells after 48 hrs by sulforhodamine B method; type: functional; settings: for GI50: HT-29, 48 h; in short: as §1
MCF7 [4] = experiment: Cell cycle arrest in human MCF7 cells assessed as accumulation at G0/G1 phase at 2 times GI50 after 24 hrs by flow cytometry; type: functional
In short: (§3)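 Cells were trypsinized, PBS-washed, fixed in ice-cold ethanol, and stained with propidium iodide plus RNase for 30 min at room temperature. G0/G1, S and G2/M fractions were measured by flow cytometry.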

MCF7 [5] = experiment: Cell cycle arrest in human MCF7 cells assessed as accumulation at S phase at 2 times GI50 after 24 hrs by flow cytometry; type: functional; in short: as §3
MCF7 [6] = experiment: Cell cycle arrest in human MCF7 cells assessed as accumulation at G2/M phase at 2 times GI50 after 24 hrs by flow cytometry; type: functional; in short: as §3
M21 [7] = experiment: Induction of beta2-tubulin alkylation in human M21 cells at 2 times GI50 after 48 hrs by Western blot analysis; type: cell-based; in short: as §2
MCF7 [8] = experiment: Antiproliferative activity against human MCF7 cells after 48 hrs by sulforhodamine B method; type: functional; settings: for GI50: MCF7, 48 h; in short: as §1
M21 [9] = experiment: Induction of beta2-tubulin alkylation in human M21 cells at 50 nM by Western blot analysis; type: cell-based
In short: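 Same M21 Western blot workflow (pooled cells, Laemmli lysis, 20 µg on 10% SDS-PAGE, anti-βII-tubulin 1:500, ECL), except that vinblastine, colchicine and paclitaxel were applied at 50 nM for 16, 24 and 48 h at 37 °C. The alkylated form appeared as a lower-apparent-MW band.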

M21 [10] = experiment: Inhibition of nuclear translocation of thioredoxin-1 from cytosol in human M21 cells at 50 nM after 16 hrs by immunocytofluorescence; type: functional, cell-based
In short: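 Reference agents colchicine or vinblastine were applied at 50 nM to M21 cells on fibronectin-coated coverslips. Cells were fixed in formaldehyde, permeabilized with saponin, and stained with anti-Trx-1 (1:200, 2 h, 37 °C) and Alexa-488 secondary. Nuclear versus cytosolic Trx-1 was assessed by confocal microscopy.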

| Structure (SMILES) | GI50 (M21 [1]) [µM] | Activity (M21 [2]) | Activity (M21 [3]) | GI50 (HT-29) [µM] | Activity (MCF7 [4]) [%] | Activity (MCF7 [5]) [%] | Activity (MCF7 [6]) [%] | further results |
| --- | --- | --- | --- | --- | --- | --- | --- | --- |
| c1cc(C2CCCCC2)ccc1NC1=NCCO1 | 18 | inactive | Active | – | – | – | – | – |
| O=C(NCCCl)Nc1ccc(OC2CCCCCC2)cc1 | – | inactive | Active | 13 | – | – | – | – |
| O=C(CCl)NC(=O)Nc1cccc(C2CCCCC2)c1 | 2.4 | inactive | Active | – | – | – | – | – |
| O=C(CCl)NC(=O)Nc1ccc(N2CCOCC2)cc1 | 8.3 | inactive | – | – | – | – | – | – |
| O=C(NCCCl)Nc1cccc(Oc2ccccc2)c1 | – | – | inactive | – | 44 | 26 | 30 | Activity (M21 [7]): Active |
| c1cc(N2CCOCC2)ccc1NC1=NCCO1 | – | inactive | inactive | – | – | – | – | Activity (M21 [1]): inactive |
| CCC1(c2ccc(NC(=O)NCCCl)cc2)CCCCC1 | 19 | inactive | Active | 9.1 | 66 | 17 | 17 | GI50 (MCF7 [8]): 17 µM |
| O=C(NCCCl)Nc1ccc2c(c1)CCCC2 | 3.7 | – | Active | 2 | 10 | 49 | 41 | GI50 (MCF7 [8]): 7.3 µM; Activity (M21 [7]): Active |
| O=C(NCCCl)Nc1cccc(OC2CCCCCC2)c1 | – | inactive | Active | – | – | – | – | – |
| O=C(NCCCl)Nc1cccc(OC2CCCCC2)c1 | – | inactive | – | – | – | – | – | – |
| c1cc(NC2=NCCO2)cc(C2CCCCC2)c1 | 45 | inactive | Active | – | – | – | – | – |
| c1ccc(NC2=NCCO2)cc1 | 81 | inactive | inactive | – | – | – | – | – |
| CC(C)(C)c1ccc(NC(=O)NC(=O)CCl)cc1 | – | inactive | Active | – | – | – | – | – |
| O=C(NCCCl)Nc1ccc(OC2CCCCC2)cc1 | – | inactive | Active | – | – | – | – | – |
| O=C(NCCCl)Nc1ccc(I)cc1 | – | – | – | – | – | – | – | Activity (M21 [7]): Active |
| O=C(NCCCl)Nc1ccc2ccccc2c1 | – | – | inactive | – | 17 | 38 | 45 | Activity (M21 [7]): Active |
| O=C(CCl)NC(=O)Nc1ccc(C2CCCCC2)cc1 | – | inactive | Active | – | – | – | – | – |
| O=C(NCCCl)Nc1ccc(OC2CCCC2)cc1 | – | inactive | Active | – | – | – | – | – |
| CC[C@]1(O)C[C@@H]2CN(CCc3c([nH]c4ccccc34)[C@@](C(=O)OC)(c3cc4c(cc3OC)N(C)[C@H]3[C@@](O)(C(=O)OC)[C@H](OC(C)=O)[C@]5(CC)C=CCN6CC[C@]43[C@@H]65)C2)C1 | – | inactive | – | – | – | – | – | Activity (M21 [9]): inactive; Activity (M21 [10]): inactive |
| O=C(NCCCl)Nc1cccc(C2CCCCC2)c1 | 18 | inactive | Active | 11.7 | 52 | 32 | 16 | GI50 (MCF7 [8]): 20 µM |
| O=C(NCCCl)Nc1cccc(OC2CCCCCCC2)c1 | 30 | inactive | Active | 20 | 61 | 29 | 10 | GI50 (MCF7 [8]): 23 µM |
| O=C(NCCCl)Nc1ccc(C2CCCC2)cc1 | 27 | inactive | – | 18 | 63 | 24 | 13 | GI50 (MCF7 [8]): 26 µM |

| Structure (SMILES) | GI50 (M21 [1]) [µM] | Activity (M21 [2]) | Activity (M21 [3]) | GI50 (HT-29) [µM] | Activity (MCF7 [4]) [%] | Activity (MCF7 [5]) [%] | Activity (MCF7 [6]) [%] | further results |
| --- | --- | --- | --- | --- | --- | --- | --- | --- |
| O=C(NCCCl)Nc1ccc(C2CCCCC2)cc1 | – | inactive | Active | – | – | – | – | – |
| O=C(NCCCl)Nc1ccc2c(c1)Cc1ccccc1-2 | – | – | inactive | – | 11 | 57 | 32 | Activity (M21 [7]): Active |
| CCCCCCc1ccc(NC(=O)NCCCl)cc1 | 3.8 | – | inactive | 2.9 | 16 | 41 | 43 | GI50 (MCF7 [8]): 6.5 µM; Activity (M21 [7]): Active |
| O=C(NCCCl)Nc1ccc2c(c1)CCCCC2 | 7.2 | inactive | inactive | 3.2 | 33 | 24 | 43 | GI50 (MCF7 [8]): 12 µM |
| O=C(CCl)NC(=O)Nc1ccccc1 | 6.9 | inactive | inactive | – | – | – | – | – |
| CC(C)(C)c1ccc(NC(=O)NCCCl)cc1 | – | – | inactive | – | – | – | – | Activity (M21 [7]): Active |
| CC(=O)O[C@H]1C(=O)[C@@]2(C)[C@H]([C@H](OC(=O)c3ccccc3)[C@]3(O)C[C@H](OC(=O)[C@H](O)[C@@H](NC(=O)c4ccccc4)c4ccccc4)C(C)=C1C3(C)C)[C@]1(OC(C)=O)CO[C@@H]1C[C@@H]2O [PACLITAXEL] | – | inactive | – | – | 9 | 11 | 80 | Activity (M21 [9]): inactive; Activity (M21 [10]): inactive |
| CCCC1(c2ccc(NC(=O)NCCCl)cc2)CCCCC1 | 36 | inactive | Active | 18 | 73 | 14 | 13 | GI50 (MCF7 [8]): 23 µM |
| CC1CCC(Oc2ccc(NC(=O)NCCCl)cc2)CC1 (stereo not drawn) | 23 | inactive | Active | 16 | 63 | 13 | 25 | GI50 (MCF7 [8]): 21 µM |
| O=C(NCCCl)Nc1ccc(OC2CCCCCCC2)cc1 | 26 | inactive | Active | 14 | 70 | 14 | 16 | GI50 (MCF7 [8]): 18 µM |
| CC1CCC(Oc2cccc(NC(=O)NCCCl)c2)CC1 (stereo not drawn) | 32 | inactive | Active | 19 | 65 | 20 | 15 | GI50 (MCF7 [8]): 33 µM |
| O=C(NCCCl)Nc1ccc(Oc2ccccc2)cc1 | – | inactive | inactive | – | 15 | 20 | 65 | – |
| O=C(NCCCl)Nc1ccc(N2CCOCC2)cc1 | – | inactive | – | – | – | – | – | Activity (MCF7 [8]): inactive; Activity (M21 [1]): inactive; Activity (HT-29): inactive |
| CC(C)(C)c1ccc(NC2=NCCO2)cc1 | – | inactive | inactive | – | – | – | – | – |
| O=C(NCCCl)Nc1ccccc1 | – | inactive | inactive | – | 59 | 22 | 19 | Activity (MCF7 [8]): inactive; Activity (M21 [1]): inactive; Activity (HT-29): inactive |
| COc1cc2c(c(OC)c1OC)-c1ccc(OC)c(=O)cc1[C@@H](NC(C)=O)CC2 | – | inactive | – | – | – | – | – | Activity (M21 [9]): inactive; Activity (M21 [10]): inactive |
| CCNC(=O)Nc1ccc(C2CCCCC2)cc1 | – | inactive | inactive | – | 55 | 23 | 22 | Activity (MCF7 [8]): inactive; Activity (M21 [1]): inactive; Activity (HT-29): inactive |
| O=C(NCCCl)NC1c2ccccc2-c2ccccc21 | – | inactive | inactive | – | 63 | 29 | 8 | – |
| O=C(NCCCl)Nc1cccc(OC2CCCC2)c1 | – | inactive | – | – | – | – | – | – |
| CC1(c2ccc(NC(=O)NCCCl)cc2)CCCCC1 | 16 | inactive | Active | 7.8 | 60 | 9 | 31 | GI50 (MCF7 [8]): 18 µM |
| O=C(NCCCl)Nc1ccc2c(c1)CCC2 | – | – | – | – | 31 | 29 | 40 | Activity (M21 [7]): Active |
